The list is not random: actives were taken first. Their share in the collection is about 5.8%.
GASC1 inh: KDM4C (human) demethylase inhibition; GST-KDM4C 2-372, H3K9me3 peptide, LANCE TR-FRET; AID 720574; inhibition, % at 12.5 µM; 0.15% of 96,000 active; Q9H3R0;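 active = mean replicate inhibition above about 25%, with at least 55% of replicates also reaching it, limit read from the data, passing the limit was not always enough; inconclusive = only one of those two conditions met; inactive = neither condition met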
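reagent = H3K9me3 peptide substrate, Fe(II), 2-oxoglutarate | system = GST-tagged GASC-1 (JMJD2C) catalytic fragment, aa 2-372 | amount = enzyme final amount 10 nM | read-out = Fall in 671/618 emission ratio as inhibition | medium = HEPES buffer, pH 7.5, plus ascorbate | schedule = 30 min reaction, 60 min detection, RT | measured by = LANCE TR-FRET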
Pf Dd2 growth: blocks growth of Plasmodium falciparum Dd2 parasites; P. falciparum Dd2 growth, SYBR Green, 72 h; active compounds read low; activity change, % at 10 µM; 2.3% of 94,000 active; AID 1159554; in the data active = activity change below about -80%; inconclusive = no clear call, values can overlap the other calls
T cruzi growth-1: T. cruzi proliferation inhibition; T. cruzi beta-gal in NIH3T3, GalScreen luminescence, 90 h; inhibition, % at 8.34 µM; 5.9% of 77,000 active; AID 624255;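 active = mean inhibition above about 93%, with at least 55% of replicates each passing it, limit read from the data, passing the limit was not always enough; inconclusive = only one of those two conditions holds; inactive = neither condition holds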
IDH1 R132H inh: IDH1 R132H (human) inhibition; O75874; 0.18% of 70,000 active; IDH1 R132H reductase, diaphorase/resazurin fluorescence, 60 min; inhibition, % at 10 µM; in the data active = inhibition above about 34%; inconclusive = no clear call, values can overlap the other calls; inactive = below about 11%;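 note: 0% = DMSO and 100% = no enzyme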
Target sequence (O75874 whole entry R132H): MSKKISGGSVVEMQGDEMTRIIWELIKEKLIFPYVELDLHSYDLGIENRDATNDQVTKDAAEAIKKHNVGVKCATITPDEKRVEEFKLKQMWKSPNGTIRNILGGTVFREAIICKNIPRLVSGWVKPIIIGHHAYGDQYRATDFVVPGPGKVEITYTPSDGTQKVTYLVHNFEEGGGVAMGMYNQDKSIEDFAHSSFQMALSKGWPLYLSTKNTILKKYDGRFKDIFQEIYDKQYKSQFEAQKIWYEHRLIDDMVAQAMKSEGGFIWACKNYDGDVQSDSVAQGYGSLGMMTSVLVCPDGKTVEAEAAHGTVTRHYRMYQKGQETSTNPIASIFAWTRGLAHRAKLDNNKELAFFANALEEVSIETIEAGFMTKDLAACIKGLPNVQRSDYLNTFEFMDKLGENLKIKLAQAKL
T cruzi growth-2: blocks T. cruzi growth in NIH3T3 host cells. shares compounds with T cruzi growth-1. T. cruzi beta-gal in NIH3T3, GalScreen luminescence, 90 h. inhibition, % at 8.35 µM. 72% of 5,600 active. AID 651739;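 active = mean replicate inhibition above about 95% and at least 55% of replicates individually reaching it, limit read from the data; inconclusive = only one of the two criteria is met; inactive = neither criterion is met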
T cruzi growth-3: inhibitors of T. cruzi proliferation; T. cruzi beta-gal in NIH3T3, GalScreen luminescence, 90 h; shares compounds with T cruzi growth-1; inhibition, % at 2.09 µM; 21% of 5,600 active; AID 651740;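 active = mean inhibition above about 95%, with at least 55% of replicates also reaching it, limit read from the data; inconclusive = meets just one of the two conditions; inactive = meets neither condition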;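 note: plate controls were neutral control median for no effect and positive control median for full effect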
3T3 cytotox: NIH/3T3 (mouse) viability loss. cytotoxicity (signal decrease), % at 8.35 µM. AID 651742. shares compounds with T cruzi growth-1. NIH/3T3 viability, CellTiter-Glo ATP luminescence, 90 h. 14% of 5,600 active;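 active = mean signal decrease across replicates above about 35% based on untreated-well scatter, with enough replicates individually passing, limit read from the data; inconclusive = no rule stated though some were filed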;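 note: 0% = median of neutral control wells and 100% = median of positive control wells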
NIH3T3 tox 2: NIH/3T3 (mouse) viability loss; 56% of 5,600 active; inhibition, % at 24.9 µM; shares compounds with T cruzi growth-1; NIH/3T3 viability, CellTiter-Glo ATP luminescence, 90 h;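 active = mean loss of cell viability signal at or above a set limit, and enough replicates individually reaching it; inconclusive = meets only the mean limit or only the replicate share; inactive = meets neither condition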;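 note: 0% = median of neutral control wells and 100% = median of positive control wells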
Active calls of the source: *; ? = inconclusive; . = not tested or not shown.

SMILES	GASC1 inh	Pf Dd2 growth	T cruzi growth-1	IDH1 R132H inh	T cruzi growth-2	T cruzi growth-3	3T3 cytotox	NIH3T3 tox 2
Cc1ccccc1S(=O)(=O)N1CC[C@@H]2[C@H](CO)Nc3ccc(-c4ccc(C#N)cc4)cc3[C@@H]21	-4.8	-20.0	?	.	97.6*	104.4*	?	67.4*
CC(C)CC#Cc1ccc2c(c1)O[C@@H](CN(C)Cc1ccccn1)[C@@H](C)CN([C@H](C)CO)S2(=O)=O	10.8	-17.2	109.5*	-2.1	105.6*	52.1	-7.2	104.1*
COc1ccccc1NC(=O)N1CC[C@@H]2[C@H]1c1cc(C#Cc3ccc(F)cc3)ccc1N(C)[C@@H]2CO	-0.8	-31.9	?	.	98.5*	111.3*	2.4	12.2
CC(C)C#Cc1ccc([C@H]2[C@H]3CN(C(=O)NC(C)C)CCCCN3[C@H]2CO)cc1	-0.7	11.4	53.5	.	.	.	.	.
CCCC(=O)Nc1ccc2c(c1)C(=O)N(C)[C@@H]1CC[C@@H](CC(=O)NCC(F)(F)F)O[C@H]1CO2	2.1	0.3	9.1	.	.	.	.	.
CN(C)CC#Cc1ccc([C@H]2[C@@H](CO)N3CCCCN(C(=O)Nc4cc(F)ccc4F)C[C@H]23)cc1	4.7	-40.1	109.0*	.	95.5*	50.5	21.1	100.6*
O=C(O)CCCC(=O)Nc1cccc(Cl)c1	.	.	.	-0.4	.	.	.	.
OC[C@@H]1[C@@H](c2ccc(/C=C/c3ccccc3)cc2)[C@@H]2CN(Cc3ccncc3)CCCCN12	2.3	-2.2	?	.	99.3*	73.7	28.6	106.3*
Cn1cnc(S(=O)(=O)N2CC[C@H]3[C@H](CO)Nc4ccc(-c5ccccc5)cc4[C@H]32)c1	0.5	6.7	101.4*	.	102.9*	61.8	-13.7	9.3
O=C(C[C@@H]1C[C@H]2c3cc(NC(=O)CC4CC4)ccc3O[C@H]2[C@H](CO)O1)NCc1cccnc1	-1.8	13.1	108.6*	-0.1	88.3	-0.4	3.2	7.5
Cc1noc(C)c1NC(=O)N1C[C@@H](O)COC[C@@H]2O[C@H](CC(=O)NCC3CC3)CC[C@H]21	4.4	.	?	.	?	4.3	-0.9	-2.7
C[C@@H]1CN([C@H](C)CO)C(=O)c2cccc(NS(=O)(=O)c3ccc(F)cc3)c2O[C@H]1CN(C)Cc1ccncc1	1.8	19.3	29.0	.	.	.	.	.
COCC#Cc1ccc([C@H]2[C@H](CO)N3CCCCN(S(=O)(=O)c4ccc(OC)cc4)C[C@@H]23)cc1	-0.6	-57.0	?	.	99.8*	39.5	-0.9	11.4
COc1ccc(S(=O)(=O)Nc2ccc3c(c2)CC(=O)N([C@H](C)CO)C[C@H](C)[C@@H](CN(C)Cc2ccc4c(c2)OCO4)O3)cc1	1.0	-24.9	?	2.1	107.5*	62.4	-16.6	-5.3
O=C(c1ccccc1)N1CC[C@H]2[C@H](CO)Nc3ccc(-c4ccccc4F)cc3[C@H]21	-0.1	-17.1	108.4*	.	97.7*	88.8	13.8	22.9
Cn1cnc(S(=O)(=O)N2CCCCN3[C@H](C2)[C@@H](c2ccc(-c4ccc(F)cc4)cc2)[C@@H]3CO)c1	0.0	37.5	23.4	.	.	.	.	.
COc1ccc(OC(=O)N(C)C[C@H]2OCc3cn(nn3)CCCC(=O)N([C@H](C)CO)C[C@H]2C)cc1	1.5	2.3	22.0	-0.2	.	.	.	.
C[C@@H]1CN([C@@H](C)CO)C(=O)Cc2cc(NC(=O)Nc3ccc(F)cc3)ccc2O[C@@H]1CN(C)Cc1ccncc1	.	-9.0	76.2	18.0	.	.	.	.
COc1ccc(CN(C)C[C@H]2OCCCC[C@H](C)Oc3ccc(NC(=O)C4CCCCC4)cc3C(=O)N([C@@H](C)CO)C[C@@H]2C)cc1	2.2	-58.4	104.4*	-0.9	106.7*	46.3	-17.6	68.6*
C[C@@H]1CN([C@H](C)CO)S(=O)(=O)c2ccc(C#Cc3cccnc3)cc2O[C@H]1CN(C)C	-0.6	-25.0	15.7	0.2	.	.	.	.
CC(C)NC(=O)N(C)C[C@H]1Oc2cc(C#Cc3ccc(F)cc3)ccc2S(=O)(=O)N([C@@H](C)CO)C[C@@H]1C	-2.9	-46.3	83.9	7.3	.	.	.	.
CCC(=O)N1CCCCN2[C@H](C1)[C@H](c1ccc(C#Cc3ccccc3F)cc1)[C@@H]2CO	-0.5	-18.5	?	.	74.0	29.2	40.2*	94.8*
COc1cccc(S(=O)(=O)N(C)C[C@@H]2Oc3ncc(C#CC(C)C)cc3C(=O)N([C@H](C)CO)C[C@@H]2C)c1	-1.2	-18.9	96.3*	-4.0	83.7	18.7	15.3	52.1*
COc1ccc(NC(=O)N(C)C[C@H]2Oc3cc(-c4ccc(C)cc4)ccc3S(=O)(=O)N([C@@H](C)CO)C[C@@H]2C)cc1	-0.7	-74.3	126.2*	0.3	107.2*	59.6	-8.5	37.1*
C/C=C/c1ccc2c(c1)O[C@@H](CN(C)Cc1ccc(C(=O)O)cc1)[C@H](C)CN([C@@H](C)CO)S2(=O)=O	0.9	25.6	.	0.2	.	.	.	.
CC(C)CC#Cc1ccc([C@H]2[C@H]3CN(C(=O)Nc4ccccc4)CCCCN3[C@H]2CO)cc1	8.3	4.1	100.9*	.	98.3*	90.6	26.8	83.3*
C[C@H](CO)N1C[C@H](C)[C@H](CN(C)Cc2cccc(F)c2)Oc2cc(C#Cc3ccccn3)ccc2S1(=O)=O	-8.3	-78.9	124.4*	.	103.3*	103.4*	-16.6	-20.3
COc1ccc(-c2ccc3c(c2)O[C@H](CN(C)C(=O)Nc2ccccc2F)[C@@H](C)CN([C@@H](C)CO)S3(=O)=O)cc1	-2.1	-70.0	97.8*	5.6	108.1*	53.5	33.4	58.3*
C[C@@H]1CN([C@@H](C)CO)S(=O)(=O)c2ccc(C#CCN(C)C)cc2O[C@H]1CN(C)C(=O)CC1CC1	0.4	-26.1	?	-1.3	96.6*	85.1	-4.6	9.2
OC[C@@H]1[C@@H](c2ccc(C#Cc3ccccc3)cc2)[C@@H]2CN(CC3CCOCC3)CCCCN12	-0.5	-47.4	?	.	105.1*	65.2	52.0*	105.3*

From PubChem
